14 molecules from ChEMBL document CHEMBL1142547, “Synthesis and antiviral activity of novel pyrazole derivatives containing oxime esters group” (Bioorg Med Chem, 2008) can be followed below.

Assay [1] deals with Nicotiana tabacum. The assay is described as follows: Increase in peroxidase enzyme level in TMV-infected tobacco at 500 ug/mL after 1 day by Polle's method. Format: functional, organism-based. In short, it runs like this: (§1)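 Nicotiana tabacum inoculated with TMV was treated at 500 μg/mL, and leaves were sampled at 1, 3, 5 and 7 days. Leaves were homogenized on ice in 5 mM 2-mercaptoethanol–boric acid buffer, pH 8.8, then centrifuged. The supernatant was assayed for PAL (He), POD (Polle) or SOD (Beauchamp). Water and TMV-only treatments were the controls. Means ± SD, n = 3, one-way ANOVA.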

For assay [2], the system named is Tobacco mosaic virus. The assay is described as follows: Antiviral activity against TMV assessed as protection effect against viral infection at 500 mg/L. Format: functional, organism-based. In short, it runs like this: (§2)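 TMV purified by Gooding's method. Protective, inactivating and curative effects tested on tobacco in vivo by Li's method at 500 mg/L. Ningnanmycin served as the reference control. Each experiment used three replicates and was run three times. Data were analysed by one-way ANOVA with LSD mean separation.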

Assay [3] relates to Tobacco mosaic virus. In words: Antiviral activity against TMV assessed as viral inactivation effect at 500 mg/L. The class given is functional. In short, it runs like this: as §2
Assay [4] relates to Tobacco mosaic virus. The assay is described as follows: Antiviral activity against TMV assessed as viral disease curative effect at 500 mg/L. The class given is functional. In short, it runs like this: as §2
The subject of assay [5] is Nicotiana tabacum. The assay is described as follows: […] in phenylalanine ammonia lyase level in TMV-infected tobacco at 500 ug/mL up to 7 days by He's method. The class given is functional, organism-based. An outline of the steps: as §1
The test system of assay [6] is Nicotiana tabacum. The assay is described as follows: Increase in PR-1a gene expression in TMV-infected tobacco leaf assessed as gene expression ratio on day 5 by RT-PCR. The class given is functional. An outline of the steps: (§3)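 Real-time PCR used gene-specific primers, with β-actin as the reference, and included a 40–95 °C melt curve. Expression ratio was calculated by ΔΔCT against a calibrator over days 1–7 after TMV inoculation. Mean ± SD, n = 4, triplicate sets.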

The test system of assay [7] is Nicotiana tabacum. The assay is described as follows: Increase in PR-5 gene expression in TMV-infected tobacco leaf assessed as gene expression ratio on day 5 by RT-PCR. Format: functional. In short, it runs like this: as §3
The test system of assay [8] is Nicotiana tabacum. The assay is described as follows: Increase in peroxidase enzyme level in TMV-infected tobacco at 500 ug/mL after 7 days by Polle's method. The class given is functional. An outline of the steps: as §1
Assay [9] has as its system Nicotiana tabacum. In words: Increase in superoxide dismutase level in TMV-infected tobacco at 500 ug/mL after 7 days by Beauchamp's method. The class given is functional. In short, it runs like this:
as §1

Assay [10] concerns Nicotiana tabacum. In words: Increase in superoxide dismutase level in TMV-infected tobacco at 500 ug/mL after 1 day by Beauchamp's method. Format: functional, organism-based. An outline of the steps: as §1

Calls of active or inactive are those of the source. The calls are words filed in the database; no cut-off is given here.

Regarding `CCCCCC(=O)O/N=C/C1C(C)=NN(c2ccc(Cl)cc2)C1Sc1ccc(F)cc1` (stereo not given), the result in the assay with Nicotiana tabacum [1], in the assay on Nicotiana tabacum [5] and in the assay with Nicotiana tabacum [10] was Active. For the same molecule, the Activity was determined as 31% in the assay on Tobacco mosaic virus [2]; 85.6% in the assay with Tobacco mosaic virus [3]; 62% with Tobacco mosaic virus [4]; 40 EU/mg with Nicotiana tabacum [8]; 40 EU/mg with Nicotiana tabacum [9]. In the assay with Nicotiana tabacum [6], the Ratio turned out to be 26.6. In addition, the result in the assay on Nicotiana tabacum [7] was inactive.

Regarding `C/C=C/C=C/C(=O)O/N=C/C1C(C)=NN(c2ccc(Cl)cc2)C1Sc1ccc(C)cc1` (stereo not given), the Activity in the assay with Tobacco mosaic virus [2] is recorded as 50%; in the assay on Tobacco mosaic virus [3] it was 68.9%; in the assay on Tobacco mosaic virus [4] it was 38.9%.

`CC1=NN(c2cccc(Cl)c2)C(Sc2ccc(F)cc2)C1/C=N/OC(=O)c1ccccc1` (stereo not given): the Activity turned out to be 41% with Tobacco mosaic virus [2], 55% in the assay with Tobacco mosaic virus [3] and 30.2% in the assay with Tobacco mosaic virus [4].

Consider `CC1=NN(c2ccc(C)cc2)C(Sc2ccc(F)cc2)C1/C=N/OC(=O)c1ccccc1` (stereo not given), for which the Activity in the assay on Tobacco mosaic virus [2] came out at 48.4%; in the assay on Tobacco mosaic virus [3] it was 69.2%; with Tobacco mosaic virus [4] it was 50%.

Take `CC(=O)O/N=C/C1C(C)=NN(c2ccccc2)C1Sc1ccc(F)cc1` (stereo not given): the Activity in the assay on Tobacco mosaic virus [2] was found to be 36.7%; in the assay on Tobacco mosaic virus [3] it was 81.4%; in the assay on Tobacco mosaic virus [4], 40.4%.

In the case of `CC1=NN(c2ccc(Cl)cc2)C(Sc2ccc(F)cc2)C1/C=N/OC(=O)c1ccccc1` (stereo not given), the Activity with Tobacco mosaic virus [2] came out at 35%; in the assay with Tobacco mosaic virus [3], 63.8%; with Tobacco mosaic virus [4], 47.7%.

Turning to `C/C=C/C=C/C(=O)O/N=C/C1C(C)=NN(c2ccc(C)cc2)C1Sc1ccc(F)cc1` (stereo not given), the Activity in the assay with Tobacco mosaic virus [2] was found to be 26%; in the assay on Tobacco mosaic virus [3], 80.2%; in the assay on Tobacco mosaic virus [4], 46.4%.

On to `CNCC(=O)N[C@@H](CO)C(=O)N[C@H]1[C@H](O)[C@@H](O)[C@H](n2ccc(N)nc2=O)O[C@@H]1C(N)=O` [NINGNANMYCIN], for which the Activity in the assay on Tobacco mosaic virus [3] was 97%; in the assay with Tobacco mosaic virus [4] it was 56%. For the same molecule, the Ratio with Nicotiana tabacum [6] is 13.8; in the assay on Nicotiana tabacum [7], 17.9.

Take `COc1ccc(SC2C(/C=N/OC(=O)c3ccccc3)C(C)=NN2c2ccc(Cl)cc2)cc1` (stereo not given): the results for the Activity with Tobacco mosaic virus [2], in the assay with Tobacco mosaic virus [3] and in the assay with Tobacco mosaic virus [4] were 27.6%, 56.8% and 35%, respectively.

Take `CCCCCC(=O)O/N=C/C1C(C)=NN(c2ccccc2)C1Sc1ccc(F)cc1` (stereo not given): the Activity in the assay with Tobacco mosaic virus [2] was 28.9%; in the assay with Tobacco mosaic virus [3], 67.8%; with Tobacco mosaic virus [4], 40.2%.

In the case of `CCCC(=O)O/N=C/C1C(C)=NN(c2ccccc2)C1Sc1ccc(F)cc1` (stereo not given), the figures for the Activity with Tobacco mosaic virus [2], in the assay on Tobacco mosaic virus [3] and in the assay on Tobacco mosaic virus [4] were 25.9%, 79.9% and 34%, respectively.

For `C/C=C/C=C/C(=O)O/N=C/C1C(C)=NN(c2ccc(Cl)cc2)C1Sc1ccc(F)cc1` (stereo not given), the Activity was found to be 28.3% in the assay with Tobacco mosaic virus [2], 82.9% in the assay with Tobacco mosaic virus [3] and 60% in the assay with Tobacco mosaic virus [4].

`CCCCCC(=O)O/N=C/C1C(C)=NN(c2ccc(C)cc2)C1Sc1ccc(F)cc1` (stereo not given): the Activity was 40.9% with Tobacco mosaic virus [2], 61.5% with Tobacco mosaic virus [3] and 30% with Tobacco mosaic virus [4].

Turning to `CC1=NN(c2ccccc2)C(Sc2ccc(F)cc2)C1/C=N/OC(=O)c1ccccc1` (stereo not given), the figures for the Activity in the assay on Tobacco mosaic virus [2], with Tobacco mosaic virus [3] and in the assay on Tobacco mosaic virus [4] were 28.8%, 55% and 34.9%, respectively.
